Activity calls are given as the source filed them.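 The calls were made as follows: active = an acetylcholine EC50 could be fitted from its dose curve with compound present at 10 µM; inactive = the rest.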

For the assay, the target named is Muscarinic acetylcholine receptor M1 (Rattus norvegicus) (UniProt P08482). Briefly: leftward shift of ACh curve by M1 PAMs, mechanism study, cell-based, ACh fold-shift, calcium, CHO-K1 (AID 2434). The following applies: CHO-K1 rat M1, Fluo-4 calcium. In a few lines: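 Also added: acetylcholine concentration-response curve, eight concentrations; material: rat M1-expressing CHO-K1 cells, Fluo-4 loaded; signal: Fluo-4 calcium signal; buffer or medium: HBSS assay buffer with HEPES and probenecid, pH 7.4; controls: vehicle acetylcholine curve and maximal acetylcholine response; schedule: dye loading 45–60 min at 37 °C, assay at 25 °C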
Sequence of Muscarinic acetylcholine receptor M1 (Rattus norvegicus) (P08482 whole entry, looked up): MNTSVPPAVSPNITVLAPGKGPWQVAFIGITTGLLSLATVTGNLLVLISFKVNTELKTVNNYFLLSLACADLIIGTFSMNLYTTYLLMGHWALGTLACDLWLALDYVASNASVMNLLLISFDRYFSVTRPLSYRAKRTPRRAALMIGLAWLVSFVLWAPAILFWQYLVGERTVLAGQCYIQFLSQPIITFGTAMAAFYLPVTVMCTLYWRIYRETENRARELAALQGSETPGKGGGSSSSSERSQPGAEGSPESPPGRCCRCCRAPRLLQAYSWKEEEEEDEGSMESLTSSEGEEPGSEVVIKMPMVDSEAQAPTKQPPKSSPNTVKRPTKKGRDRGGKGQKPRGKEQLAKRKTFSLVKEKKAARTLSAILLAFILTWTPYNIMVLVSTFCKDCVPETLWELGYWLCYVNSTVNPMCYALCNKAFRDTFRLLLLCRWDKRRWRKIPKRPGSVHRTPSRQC
Consider `Cc1cc(NC(=O)CS(=O)(=O)c2cn(Cc3cc(Br)ccc3F)c3ccccc23)no1`, for which the outcome was active.
Under `Cn1cc(-c2ccc(CN3C(=O)C(=O)c4ccccc43)c(F)c2)cn1` stands “inactive”; under `Cn1cc(-c2cc(F)c(CN3C(=O)C(=O)c4ccccc43)c(F)c2)cn1`, “inactive”.
In the case of `Cc1cc(NC(=O)CS(=O)(=O)c2cn(Cc3cccc(-c4cn[nH]c4)c3)c3cc(F)cc(F)c23)no1`, the outcome was active.

Values taken from PubChem BioAssay AID2434 (Vanderbilt High Throughput Screening Facility, 2010).
